# FN deposit inh: fibronectin deposition inhibition; 350,000 tested, 0.086% active; AID 743247; inhibition, % at 12.6 µM; AH1F fibroblasts, Alexa488-fibronectin deposition fluorescence, overnight;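 active means mean inhibition across replicates of 30% or more, regardless of how many single replicates reach that level; inconclusive means mean under 30% yet at least half of replicates reach 30%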;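 further: positive control wells lacked labelled fibronectin entirely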
#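 Material: AH1F fibroblast monolayer depositing Alexa488-labelled fibronectin into matrix | Input: 10000 AH1F cells/well | Medium: DMEM plus 2% serum, read in PBS | Reagent: Alexa488-fibronectin, 24 nM final in well | Compound dosing: One dose per compound, pinned | Schedule: 1 h adhesion, overnight exposure | Measured by: Fluorescence at 485 nm excitation, 525 nm emission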
# EWS-Fli inh: blocks EWS/Fli oncoprotein-driven transcription; A673 NR0B1-luciferase reporter, viability-normalised; inhibition, % at 12.6 µM; 350,000 tested, 0.67% active; AID 651661;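 active means mean inhibition of at least 50% after viability correction, with every replicate also passing that limit; inconclusive means mean reaches 50% but only one of two replicates passes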;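 further: firefly luciferase signal divided by Alamar Blue viability fluorescence both relative to DMSO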
# Shn3 inh set2: Schnurri-3 reporter inhibition in Clone20 osteoblasts. 360,000 tested, 0.52% active. Clone20 osteoblast Shn3 3'UTR firefly luciferase, 24 h. inhibition, % at 12.5 µM;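 active means mean inhibition of at least 75% with every replicate also reaching 75%; inconclusive means mean inhibition at least 75% but some replicate below; inactive means mean inhibition below 75%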;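 further: 0% = median of neutral control wells and 100% = pilot-screen positive control compound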
# aSyn 5UTR inh: 5' untranslated region of α-synuclein, MLPCN primary screen; alpha-synuclein 5'UTR reporter, inhibitor activity; inhibition, % (tested at 7.5 µM); 300,000 tested, 0.82% active; AID 1813; in the data active means inhibition above about 60%; inconclusive means no clear call, values can overlap the other calls;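 further: H4 neuroglioblastoma cells stably carrying SNCA 5'UTR luciferase fusion; 0% = DMSO wells and 100% = positive control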
# LMP1 NFkB inh: Epstein-Barr LMP1 NF-kappaB reporter inhibition. LMP1-induced NF-kappaB luciferase reporter cells, luminescence. inhibition, % at 12.5 µM. 350,000 tested, 0.69% active. AID 504558; in the data active means inhibition above about 41%; inconclusive means no clear call, values can overlap the other calls;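 further: 0% = neutral control wells and 100% = reference inhibitor control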
# PAX8 inh HTS: PAX8 transcriptional activity inhibition; RMG-I TPO-luciferase reporter, SteadyGlo, 24 h; inhibition, % at 12.6 µM; 360,000 tested, 1.2% active;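 active means mean replicate inhibition at least 60% with every replicate also reaching 60%; inconclusive means only one of the two criteria is met; inactive means mean below 60% and not all replicates reaching 60%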;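 further: luciferase light reporting Pax8 driven TPO promoter activity; plate controls were median of neutral control wells for no effect and mitoxantrone controls for full effect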
# The depositor's hits bear a star; ? = inconclusive; / = no result given; ! = not active in a repeat. This is a sample that favours compounds with a hit; in the whole collection about 2.1% have one here.
SMILES,FN deposit inh,EWS-Fli inh,Shn3 inh set2,aSyn 5UTR inh,LMP1 NFkB inh,PAX8 inh HTS
COc1ccc(-c2cn(CC[C@H]3CC[C@@H](NC(=O)Cc4ccccn4)[C@H](CO)O3)nn2)cc1,/,-7,/,/,/,77*
CCNC1=C(Cl)C(=O)c2ccccc2C1=O,2,/,11,-23,0,/
CC1CCN(S(=O)(=O)c2ccc(NC(=O)c3ccncc3)cc2)CC1,/,32,51,-1,8,17
COc1ccc(CN(C)C[C@@H]2OCCCC[C@H](C)Oc3ccc(NS(=O)(=O)c4ccc(OC)cc4)cc3C(=O)N([C@@H](C)CO)C[C@@H]2C)cc1,1,69*,/,/,/,-9
C[C@H](CO)N1C[C@H](C)[C@H](CN(C)Cc2ccccc2)OCCCC[C@H](C)Oc2ccc(NS(=O)(=O)c3ccc(Cl)cc3)cc2C1=O,13,9,/,/,/,66*
CO[C@@H]1CN(C)C(=O)c2cc(NC(=O)Nc3ccccc3)ccc2OC[C@H](C)N(C(=O)CN(C)C)C[C@H]1C,0,-13,/,/,/,/
COC(=O)c1c(C)oc2ccc(N(C(=O)c3ccncc3)S(=O)(=O)c3ccc(C)cc3)cc12,/,/,61,110*,26,/
Cc1ccc(NC(=O)Nc2nnc(CSCCOc3ccc(Cl)cc3)s2)cc1,-1,12,18,-9,-3,19
C[C@@H]1CN([C@@H](C)CO)C(=O)c2ccccc2-c2ccccc2CO[C@@H]1CN(C)Cc1ccc(Cl)c(Cl)c1,-1,3,/,/,/,71*
Cc1cc(N2C(=O)C=CC2=O)c([N+](=O)[O-])cc1C,/,/,89*,21,-7,/
Cc1cccc(NC2=C/C(=N/S(=O)(=O)c3cccs3)c3ccccc3C2=O)c1,16,/,93*,/,-2,-2
C[C@@H]1CCCCO[C@@H](CN(C)Cc2ccncc2)[C@@H](C)CN([C@H](C)CO)C(=O)c2cc(NC(=O)Nc3ccc(C(F)(F)F)cc3)ccc2O1,/,-16,/,/,/,-34
O=C(CN1C(=O)c2ccccc2S1(=O)=O)c1cccc(Br)c1,-1,47,53,84*,4,1
C[C@@H](c1ccccc1)N1C[C@H]2CCCN2c2cc(Br)ccc2S1(=O)=O,-6,63*,5,/,2,36
Cc1noc(C)c1S(=O)(=O)N(C)C[C@@H]1OCCCC[C@@H](C)Oc2ccc(NC(=O)Nc3ccc(F)cc3)cc2C(=O)N([C@@H](C)CO)C[C@@H]1C,2,-3,/,/,/,-18
Cc1noc(C)c1NC(=O)Nc1ccc2c(c1)C(=O)N([C@@H](C)CO)C[C@H](C)[C@H](CN(C)S(C)(=O)=O)O2,/,-1,/,/,/,/
CCOc1cccc(/C=N/NC(=O)c2cc(-c3cccn3C)n[nH]2)c1O,5,14,88*,46,16,53
Nc1ncnc(N2CCc3ccccc32)c1[N+](=O)[O-],2,-14,-3,44,65*,-48
COc1cc(NC(=O)c2cc(C)on2)cc(C(=O)Nc2cccc(C(F)(F)F)c2)c1,3,17,28,1,-5,86*
CC(C)NC(=O)N(C)C[C@H]1Oc2ccc(NS(=O)(=O)c3cn(C)cn3)cc2CC(=O)N([C@@H](C)CO)C[C@@H]1C,/,-10,/,/,/,6
C/C(=C\c1ccc(N)cc1)c1nc2ccccc2[nH]1,2,-121,-94,-172,-55,-158
CC1=C(C(=O)OCc2ccc3c(c2)OCO3)C(c2ccccc2)NC(=O)N1 (stereo unspecified),-1,/,24,26,69*,/
Cc1noc(C)c1S(=O)(=O)Nc1ccc2c(c1)C(=O)N([C@H](C)CO)C[C@@H](C)[C@@H](CN(C)Cc1ccc(C(=O)Nc3ccccc3N)cc1)O2,-17,39,/,/,/,/
Oc1ccc(NC(=S)N=Nc2c(O)[nH]c3ccc(Br)cc23)cc1,4,22,-3,29,37,37
CC(C)NC(=O)N(C)C[C@@H]1OCCCC[C@H](C)Oc2ccc(NS(=O)(=O)c3cn(C)cn3)cc2C(=O)N([C@H](C)CO)C[C@@H]1C,-1,-12,/,/,/,-9
SMILES,FN deposit inh,EWS-Fli inh,Shn3 inh set2,aSyn 5UTR inh,LMP1 NFkB inh,PAX8 inh HTS
CCCC(=O)Nc1ccc2c(c1)OC[C@H](C)N(C(=O)c1ccccc1F)C[C@@H](C)[C@@H](OC)CN(C)C2=O,-27,3,/,/,/,/
COc1cc2c(c(OC)c1OC)-c1ccc(OC)c(=O)cc1C(N)CC2 (stereo unspecified),-36,56*,7,/,-2,76*
COc1ccc2c3c([nH]c2c1)[C@H](CO)N(C(=O)Nc1cccc(F)c1)CC31CCN(S(=O)(=O)c2cccc(C)c2)CC1,-7,2,/,/,/,106*
Cc1cc(C)c(CN2CCN(C(=O)Cn3ccc(N)nc3=O)CC2)c(C)c1,5,-3,-6,/,-4,-23
CCOc1ccc2ccccc2c1/C=N\NC(=O)c1ccc([N+](=O)[O-])cc1,2,-7,-3,9,-3,8
Cc1ccc(C2=NOC(=O)/C2=C\C=C\c2ccccc2)cc1,0,54*,95*,16,13,19
CCCCC(=O)OCC(=O)C1(O)Cc2c(O)c3c(c(O)c2C(OC2CC(NC(=O)C(F)(F)F)C(O)C(C)O2)C1)C(=O)c1c(OC)cccc1C3=O (stereo unspecified),-1,45,75,/,48*,-40
C[C@@H]1CN([C@@H](C)CO)C(=O)Cc2cc(NS(=O)(=O)c3ccccc3)ccc2O[C@H]1CN(C)S(=O)(=O)c1ccccc1,/,3,/,/,/,-15
C[C@@H]1CCCCO[C@@H](CN(C)C(=O)Nc2ccc(F)cc2)[C@H](C)CN([C@H](C)CO)C(=O)c2cc(NS(=O)(=O)c3ccc(Cl)cc3)ccc2O1,2,9,/,/,/,91*
CCC(=O)N1C[C@@H](C)[C@H](OC)CN(C)C(=O)c2cc(NC(=O)Nc3cccc(F)c3)ccc2OC[C@@H]1C,8,-6,/,/,/,0
Cc1ccc(S(=O)(=O)N2CCC(C(=O)Nc3ccc(S(=O)(=O)N4CCCC4)cc3)CC2)cc1C,3,11,22,36,9,67*
Cc1cccc(N(Cc2ccccc2)C(=O)CCl)c1,/,52*,25,-21,2,123*
O=C(Nc1ccccc1N1CCOCC1)c1ccc([N+](=O)[O-])o1,1,/,-12,-45,-5,51
CC(Sc1nc(-c2ccc(F)cc2)cs1)C(=O)N1c2ccccc2CC1C (stereo unspecified),-9,13,15,-23,59*,26
Cc1cn(-c2cc(C(=O)Nc3ccc(C)c(NC(=O)N4CCNC4=O)c3)cc(C(F)(F)F)c2)cn1,13,-10,4,54,14,10
CC(C)NC(=O)Nc1ccc2c(c1)CC(=O)N(C)C[C@@H](C)[C@H](CN(C)C)O2,-1,/,/,/,/,/
CCCc1nc2oc3c(NCCCN(C)C)ncnc3c2c2c1CCCC2,-4,22,-72,108*,-35,7
CCCNC(=O)[C@H]1[C@H](CO)[C@H]2Cn3c(ccc(C4=CCCC4)c3=O)[C@@H]1N2C(=O)C1CC1,/,3,/,/,/,0
CO[C@H]1CN(C)C(=O)c2cc(NC(=O)c3ccccc3)ccc2OC[C@@H](C)NC[C@H]1C,-8,7,/,/,/,-4
Cc1ccc(S(=O)(=O)Nc2ccc3c(c2)C(=O)N([C@H](C)CO)C[C@H](C)[C@H](CN(C)S(=O)(=O)c2ccc(C)cc2)OCCCC[C@H](C)O3)cc1,0,11,/,/,/,63*
COc1ccccc1N1CCN(c2ccnc3cc(Cl)ccc23)CC1,19,54*,20,87*,29,19

# From PubChem
